Assay results as given in ChEMBL document CHEMBL1141513, “Synthesis and evaluation of [123I] labeled iodovinyl amino acids syn-, anti-1-amino-3-[2-iodoethenyl]-cyclobutane-1-carboxylic acid, and 1-amino-3-iodomethylene-cyclobutane-1-carboxylic acid as potential SPECT brain tumor imaging agents” (Bioorg Med Chem Lett, 2008).

What was measured:
[1] = Drug uptake in tumor cells in Fischer rat transplanted with rat 9L cells after 60 mins; type: ADME, Neoplasm; settings: read-out: Drug uptake
In short: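 Fischer rats bearing intracranially implanted 9L gliosarcoma tumours received the [123I]-labelled amino acid by injection. Radioactivity in tumour and normal tissues was counted at 30, 60 and 120 min post-injection, with n=5 per time point. Values were expressed as percent injected dose per gram tissue (%ID/g).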

Rattus norvegicus = species: Rattus norvegicus; assay: Ratio of drug uptake in tumor to brain in Fischer rat transplanted with rat 9L cells; type: ADME, organism-based
In short: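 Fischer rats with intracranial 9L gliosarcoma received [123I] tracer; tumor and brain radioactivity measured at 30, 60, 120 min p.i. (n=5 per time point) as %ID/g, ratio taken as tumor over brain uptake.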

9L [2] = assay: Inhibition of drug uptake in rat 9L cells in presence of 10 mM BCH relative to control; type: cell-based
In short: (§1)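 9L rat gliosarcoma cells incubated with [123I] tracer in HBSS for 30 min at 37°C, with or without 10 mM BCH (L-type transport inhibitor) or MeAIB (A-type inhibitor); uptake expressed as %ID per 1×10^6 cells, inhibition relative to uninhibited controls; significance by 1-way ANOVA.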

[3] = Drug uptake in tumor cells of Fischer rat brain transplanted with rat 9L cells; type: ADME, cell-based; settings: read-out: Drug uptake
In short: (§2)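 [123I]-labelled amino acid given to Fischer rats bearing intracranially implanted 9L gliosarcoma; tumor and normal tissue radioactivity counted at 30, 60 and 120 min post injection, n=5 per time point; expressed as percent injected dose per gram tissue (%ID/g).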

[4] = Drug uptake in normal brain tissue in Fischer rat transplanted with rat 9L cells; type: ADME, tissue-based; in short: as §2
9L [5] = assay: Inhibition of drug uptake in rat 9L cells; type: cell-based; in short: as §1
9L [6] = assay: Inhibition of drug uptake in rat 9L cells in presence of 10 mM MeAIB relative to control; type: cell-based; in short: as §1

| SMILES | tissue uptake at 1 h [1] [%ID/g] | Ratio (Rattus norvegicus) | Drug uptake (9L [2]) [%] | tissue uptake [3] [%ID/g] | tissue uptake [4] [%ID/g] | Drug uptake (9L [5]) [%ID] | Activity (9L [6]) |
| --- | --- | --- | --- | --- | --- | --- | --- |
| N[C@]1(C(=O)O)C[C@@H](C[18F])C1 | 2.5 | 8.9 |  |  |  |  |  |
| NC1(C(=O)O)CC(=C[123I])C1 (configuration not stated) |  | 4.7 | 92.3 | 0.83 | < 0.4 | 8.4 |  |
| N[C@]1(C(=O)O)C[C@@H](/C=C/[123I])C1 |  | 6.5 | 92.3 | 0.83 | < 0.4 | 8.4 |  |
| N[C@]1(C(=O)O)C[C@H](/C=C/[123I])C1 |  | 7.3 | 92.3 | 0.83 | < 0.4 | 8.4 | Not Active |
| N[C@]1(C(=O)O)C[C@H](C[18F])C1 | 1.59 | 6.9 |  |  |  |  |  |
| N[C@]1(C(=O)O)C[C@@H]([18F])C1 [FLUCICLOVINE F18] | 1.72 | 6.6 |  |  |  |  |  |
